Assay [1] deals with D(2) dopamine receptor (Homo sapiens) (UniProt P14416). Nature of the assay: Displacement of [3H]Raclopride from recombinant human D2L receptor expressed in Flp-In CHO cell membranes after 2 to 3 hrs by microbeta counting method. The method in brief:
(§1)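 hD2LR FlpIn CHO membrane homogenate (15 µg protein) was co-incubated with 0.5 nM [3H]raclopride and test compound at 10^-3 to 10^-7 M (half-log dilutions from DMSO stock, in duplicate). Incubation was 2-3 h at 25 °C in HEPES buffer, pH 7.4. Nonspecific binding was defined with 10 µM haloperidol. Filtration was followed by scintillation counting. KB and cooperativity α were obtained from an allosteric ternary complex model.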
(Loss of bound radioactivity is the signal in a displacement assay; it reports binding, not function.)

Assay [2] has the same target. The assay can be described thus: Negative allosteric modulation of recombinant human D2L receptor expressed in Flp-In CHO cells assessed as inhibition of dopamine-induced reduction in forskolin stimulated cAMP accumulation preincubated for 30 mins followed by forskolin stimulation and measured after 30 mins by BRET assay. It counts as functional, cell-based. A general note: Cyclic AMP is a second messenger, typically raised through Gs and lowered through Gi signalling.

Assay [3] has the same target. Nature of the assay: Negative allosteric modulation of recombinant human D2L receptor expressed in Flp-In CHO cells assessed as inhibition of dopamine-induced reduction in forskolin stimulated cAMP accumulation by measuring co-operativity factor preincubated for 30 mins followed by forskolin stimulation and measured after 30 mins by BRET assay. It counts as functional, cell-based.

For assay [4] the target is unchanged. The assay can be described thus: Negative allosteric modulation of recombinant human D2L receptor expressed in Flp-In CHO cells assessed as inhibition of dopamine-induced reduction in forskolin stimulated cAMP accumulation by measuring modulation of dopamine efficacy preincubated for 30 mins followed by forskolin stimulation and measured after 30 mins by BRET assay. It is filed as functional, cell-based.

Assay [5] shares this target. The assay can be described thus: Displacement of [3H]Raclopride from recombinant human D2L receptor expressed in Flp-In CHO cell membranes assessed as co-operativity factor after 2 to 3 hrs by microbeta counting method. The method in brief:
as §1

Assay [6] shares this target. Nature of the assay: Negative allosteric modulation of recombinant human D2L receptor expressed in Flp-In CHO cells assessed as inhibition of dopamine-induced reduction in forskolin stimulated cAMP accumulation by measuring co-operativity factor up to 100 uM preincubated for 30 mins followed by forskolin stimulation and measured after 30 mins by BRET assay. It is filed as functional, cell-based.

Assay [7] has as its target D(3) dopamine receptor (Homo sapiens) (UniProt P35462). Nature of the assay: Displacement of [3H]Raclopride from recombinant D3 receptor (unknown origin) expressed in Flp-In CHO cell membranes after 2 to 3 hrs by microbeta counting method. The method in brief:
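In FlpIn CHO membranes expressing hD3R, compound was tested for displacement of [3H]raclopride in equilibrium binding. Competition curves were fitted with an allosteric ternary complex model to give KB and the net cooperativity factor with [3H]raclopride. Data are at least three independent experiments in duplicate.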

For a further assay, the species on record is Homo sapiens. Nature of the assay: Selectivity ratio of Kb for recombinant D3 receptor (unknown origin) expressed in Flp-In CHO cell membranes to Kb for recombinant human D2L receptor expressed in Flp-In CHO cell membranes. It is filed as cell-based.

The results in this text go back to ChEMBL document CHEMBL4308833, “A Thieno[2,3- d]pyrimidine Scaffold Is a Novel Negative Allosteric Modulator of the Dopamine D2 Receptor” (J Med Chem, 2018).

Calls of active or inactive are those of the source. No cut-off for these calls is given here.

Chain of D(2) dopamine receptor (Homo sapiens) (P14416 whole entry): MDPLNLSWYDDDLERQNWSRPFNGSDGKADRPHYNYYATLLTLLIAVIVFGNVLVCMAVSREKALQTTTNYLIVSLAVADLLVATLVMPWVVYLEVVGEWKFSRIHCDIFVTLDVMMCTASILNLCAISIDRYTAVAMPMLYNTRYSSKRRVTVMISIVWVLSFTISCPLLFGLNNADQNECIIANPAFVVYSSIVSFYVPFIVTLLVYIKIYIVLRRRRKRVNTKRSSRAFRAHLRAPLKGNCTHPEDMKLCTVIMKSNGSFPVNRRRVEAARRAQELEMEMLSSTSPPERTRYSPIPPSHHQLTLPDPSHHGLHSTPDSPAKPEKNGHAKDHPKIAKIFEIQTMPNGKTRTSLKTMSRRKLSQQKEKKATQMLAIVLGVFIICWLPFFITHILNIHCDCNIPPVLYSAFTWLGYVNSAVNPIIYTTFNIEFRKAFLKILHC
Chain of D(3) dopamine receptor (Homo sapiens) (P35462 whole entry): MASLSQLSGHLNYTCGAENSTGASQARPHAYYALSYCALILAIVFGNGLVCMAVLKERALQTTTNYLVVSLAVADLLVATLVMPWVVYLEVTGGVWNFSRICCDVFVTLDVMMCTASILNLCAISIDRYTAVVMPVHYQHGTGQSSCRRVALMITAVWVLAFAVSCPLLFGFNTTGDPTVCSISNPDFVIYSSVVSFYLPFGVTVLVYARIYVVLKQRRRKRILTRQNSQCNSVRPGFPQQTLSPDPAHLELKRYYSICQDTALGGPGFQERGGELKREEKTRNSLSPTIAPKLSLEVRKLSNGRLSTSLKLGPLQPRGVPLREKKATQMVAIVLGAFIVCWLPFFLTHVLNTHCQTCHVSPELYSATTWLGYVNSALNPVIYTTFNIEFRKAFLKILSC

One may read the pKb as the Kb on a negative log10 scale, so that one unit is a factor of ten. In the case of `FC(F)(F)c1cccc(Nc2nc(CN3CCOCC3)nc3sc4c(c23)CCC4)c1`, in assay [1], the Kb was determined as 59 µM and the pKb was 4.23. In addition, in assay [2], the Kb was 11.4 µM and the pKb stood at 4.95. In assay [3], the Activity came to 0.13 and the log(activity) is -0.9. The log(activity) in assay [4] is 0.
Consider `CN(C)c1nc(CN2CCOCC2)nc2sc(Cc3ccccc3)cc12`, for which the Kb in assay [1] turned out to be 30 µM; in assay [2] it was 4.9 µM. Also, the pKb was found to be 4.51 in assay [1] and 5.31 in assay [2]. In addition, the Activity worked out at 0.68 in assay [3] and 0.15 in assay [4]. Also, the log(activity) is -0.17 in assay [3] and -0.84 in assay [4].
On to `FC(F)(F)c1cccc(Nc2nc(CCN3CCOCC3)nc3sc4c(c23)CCCC4)c1`, for which, in assay [1], the Kb stood at 70 µM and the pKb came out at 4.16. Further, in assay [2], the Kb stood at 0.981 µM and the pKb was 6.01. Besides, in assay [3], the Activity worked out at 0.23 and the log(activity) was -0.63. In assay [4], the log(activity) worked out at 0.
On to `FC(F)(F)c1cccc(Nc2nc(CN3CCOCC3)nc3scc(-c4ccccc4)c23)c1`, for which, in assay [1], the Kb was found to be 48.6 µM and the pKb was 4.31. In addition, in assay [5], the Activity amounted to 0.13 and the log(activity) is -0.88. In addition, in assay [6], the inhibition result was “inactive”.
In the case of `Fc1cccc(Nc2nc(CN3CCOCC3)nc3sc4c(c23)CCCC4)c1`, in assay [2], the Kb was 8.39 µM and the pKb amounted to 5.08. For the same compound, the log(activity) in assay [3] was 0. In assay [4], the Activity came out at 0.4 and the log(activity) was -0.4.
For the compound `FC(F)(F)c1cccc(Nc2nc(CN3CCOCC3)nc3sccc23)c1`, the pKb in assay [1] turned out to be 3.91. For the same compound, the inhibition entry in assay [6] is “inactive”.
As for `c1ccc(Nc2nc(CN3CCOCC3)nc3sc4c(c23)CCCC4)cc1`, in assay [1], the Kb came to 99 µM and the pKb was determined as 4. Moreover, in assay [2], the Kb came to 7.46 µM and the pKb worked out at 5.13. Besides, in assay [3], the log(activity) came to 0. Besides, in assay [4], the Activity stood at 0.11 and the log(activity) was -0.95.
With `FC(F)(F)c1cccc(Nc2nc(CN3CCOCC3)nc3sc(Cc4ccccc4)cc23)c1`, in assay [1], the Kb came to 50 µM and the pKb came to 4.3. Moreover, the inhibition entry in assay [6] is “inactive”.
With `O=c1[nH]cnc2sc3c(c12)CCCC3`, the inhibition result in assay [6] is “inactive”.
`COc1cccc(Nc2nc(CN3CCOCC3)nc3sc4c(c23)CCCC4)c1`: in assay [1], the Kb was determined as 48 µM and the pKb came to 4.32. Moreover, in assay [2], the Kb was 8.02 µM and the pKb was determined as 5.1. In addition, in assay [3], the Activity was found to be 0.19 and the log(activity) is -0.73. For the same compound, in assay [4], the Activity was 0.29 and the log(activity) was -0.53.
For `FC(F)(F)c1cccc(Nc2nc(CCCCN3CCOCC3)nc3sccc23)c1`, in assay [1], the Kb was 19 µM and the pKb came to 4.71. Also, in assay [2], the Kb was 1.4 µM and the pKb is 5.85. Moreover, in assay [3], the Activity is 0.13 and the log(activity) is -0.88. For the same compound, in assay [4], the Activity came out at 0.06 and the log(activity) was -1.21.
On to `CNc1nc(CN2CCOCC2)nc2sc3c(c12)CCCC3`, for which, in assay [1], the Kb came out at 53 µM and the pKb is 4.28. Besides, the inhibition entry in assay [6] was “inactive”.
As to `FC(F)(F)c1cccc(Nc2nc(CN3CCOCC3)nc3sc(-c4ccccc4)cc23)c1`, in assay [1], the Kb stood at 45 µM and the negative logarithm of the Kb (pKb) worked out at 4.35. For the same compound, the inhibition result in assay [6] is “inactive”.
As for `FC(F)(F)c1cccc(Nc2nc(CN3CCOCC3)nc3scc(C4CCCCC4)c23)c1`, in assay [1], the Kb came to 38 µM and the pKb is 4.42. For the same compound, the inhibition result in assay [6] is “inactive”.
As for `CCN(CC)c1nc(CCCCN2CCOCC2)nc2sc3c(c12)CCCC3`, the Kb in assay [1] was 16 µM; in assay [2] it was 1.77 µM; in assay [7], 10 µM. Also, the pKb in assay [1] was 4.79; in assay [2], 5.8; in assay [7], 4.99. Besides, the log(activity) in assay [4] came to 1.07. For the same compound, the Selectivity ratio in the assay listed under Homo sapiens was found to be 1.6.
For the compound `FC(F)(F)c1cccc(Nc2nc(CN3CCOCC3)nc3sc4c(c23)CCCCCC4)c1`, the pKb in assay [1] was determined as 3.98. Further, the inhibition result in assay [6] is “inactive”.
For `CCN(CC)c1ncnc2sccc12`, the Kb in assay [1] worked out at 23 µM; in assay [2], 4.6 µM. For the same compound, the figures for the pKb in assay [1] and in assay [2] were 4.65 and 5.31, respectively. Moreover, the Activity in assay [5] stood at 0.1; in assay [4] it was 0.13. Further, the log(activity) in assay [5] is -1.01; in assay [3] it was 0; in assay [4], -0.89.
For the compound `CCN(CC)c1ncnc2sc3c(c12)CCCC3`, the Kb in assay [1] stood at 17 µM; in assay [2] it was 1.92 µM. The pKb turned out to be 4.76 in assay [1] and 5.72 in assay [2]. For the same compound, the log(activity) is 0 in assay [3] and -3 in assay [4].
For the compound `FC(F)(F)c1cccc(Nc2nc(CN3CCOCC3)nc3sc4c(c23)CCCCC4)c1`, in assay [1], the Kb was determined as 37 µM and the pKb was 4.43. In addition, the inhibition result in assay [6] is “inactive”.
As to `Cc1sc2nc(CN3CCOCC3)nc(Nc3cccc(C(F)(F)F)c3)c2c1C`, in assay [1], the pKb turned out to be 3.59. The inhibition entry in assay [6] was “inactive”.
Turning to `CCN(CC)c1nc(CCCCN2CCOCC2)nc2sccc12`, the values for the Kb in assay [1], in assay [2] and in assay [7] were 3 µM, 1.3 µM and 0.9 µM, respectively. Also, the results for the pKb in assay [1], in assay [2] and in assay [7] were 5.51, 5.89 and 6.06, respectively. In addition, the Activity in assay [3] was found to be 0.05; in assay [4], 0.15. Besides, the figures for the log(activity) in assay [3] and in assay [4] were -1.34 and -0.82, respectively. For the same compound, in the assay filed under Homo sapiens, the Selectivity ratio worked out at 3.5.
Turning to `CCN(CC)c1nc(CN2CCOCC2)nc2sccc12`, the Kb amounted to 1.3 µM in assay [1], 3.13 µM in assay [2] and 11 µM in assay [7]. Besides, the pKb in assay [1] was determined as 5.89; in assay [2] it was 5.5; in assay [7] it was 4.95. The Activity in assay [3] was determined as 0.08; in assay [4] it was 0.24. Moreover, the log(activity) in assay [3] is -1.1; in assay [4], -0.62. The Selectivity ratio in the assay listed under Homo sapiens came out at 0.1.
Regarding `Oc1cccc(Nc2nc(CN3CCOCC3)nc3sc4c(c23)CCCC4)c1`, in assay [1], the Kb is 35 µM and the pKb worked out at 4.45. Further, in assay [2], the Kb is 2.81 µM and the pKb is 5.55. Further, in assay [3], the Activity turned out to be 0.06 and the log(activity) is -1.22. In addition, the log(activity) in assay [4] was -3.
For the compound `FC(F)(F)c1cccc(Oc2nc(CN3CCOCC3)nc3sc4c(c23)CCCC4)c1`, in assay [1], the Kb stood at 22 µM and the pKb stood at 4.66. Further, the inhibition result in assay [6] was “inactive”.
As to `FC(F)(F)c1cccc(Nc2nc(CN3CCOCC3)nc3sc(C4CCCCC4)cc23)c1`, in assay [1], the Kb came out at 45.8 µM and the pKb was 4.34. Also, in assay [2], the Kb is 5.37 µM and the pKb was determined as 5.27. In assay [3], the Activity was found to be 0.13 and the log(activity) is -0.9. Besides, the log(activity) in assay [4] is 0.
Turning to `FC(F)(F)c1cccc(Nc2nc(CCCN3CCOCC3)nc3sc4c(c23)CCCC4)c1`, in assay [1], the Kb is 13 µM and the pKb was found to be 4.89. Further, in assay [2], the Kb came to 1.63 µM and the pKb came out at 5.79. In assay [3], the Activity was determined as 0.21 and the log(activity) is -0.68. Moreover, in assay [4], the Activity stood at 0.4 and the log(activity) was -0.4.
For the compound `CCN(CC)c1nc(CC2CCOCC2)nc2sc3c(c12)CCCC3`, in assay [1], the Kb was found to be 35 µM and the pKb came out at 4.45. In addition, in assay [6], the inhibition result is “inactive”.
As to `FC(F)(F)c1cccc(Nc2nc(CN3CCCCC3)nc3sc4c(c23)CCCC4)c1`, in assay [1], the Kb is 39 µM and the negative logarithm of the Kb (pKb) worked out at 4.41. Besides, in assay [2], the Kb turned out to be 6.98 µM and the pKb was 5.16. In assay [3], the Activity came out at 0.34 and the log(activity) was -0.46. In addition, in assay [4], the Activity was 0.6 and the log(activity) is -0.22.
Regarding `FC(F)(F)c1cccc(Nc2ncnc3sccc23)c1`, in assay [1], the Kb was 63 µM and the negative logarithm of the Kb (pKb) was 4.2. In assay [2], the Kb stood at 0.8 µM and the pKb is 6.13. In addition, in assay [3], the Activity worked out at 0.37 and the log(activity) was -0.43. In addition, in assay [4], the log(activity) turned out to be 0.
